Converted amounts (≈) assume the structure as drawn. The source made the active and inactive calls. No cut-off for these calls is given here.
Tests used:
[1] = target: Hepatocyte growth factor receptor (Homo sapiens, UniProt P08581, Y1230H); test: Inhibition of phosphorylated MET Y1230H mutant (unknown origin) pre-incubated for 30 mins before biotinylated poly(glutamate-alanine-tyrosine) peptide addition and measured after 5 mins by HTRF assay
[2] = target: Hepatocyte growth factor receptor (Homo sapiens, UniProt P08581, M1250T); test: Inhibition of phosphorylated MET M1250T mutant (unknown origin) pre-incubated for 30 mins before biotinylated poly(glutamate-alanine-tyrosine) peptide addition and measured after 5 mins by HTRF assay
[3] = Equilibrium solubility in phosphate buffer in presence of 10% Labrasol at pH 7.4; assay type: physicochemical; conditions: phosphate buffer with 10% Labrasol
[4] = target: T1, Hepatocyte growth factor receptor (Homo sapiens, UniProt P08581); test: Inhibition of wild type phosphorylated MET (unknown origin) pre-incubated for 30 mins before biotinylated poly(glutamate-alanine-tyrosine) peptide addition and measured after 5 mins by HTRF assay
[5] = target: Hepatocyte growth factor receptor (Homo sapiens, UniProt P08581, L1195V); test: Inhibition of phosphorylated MET L1195V mutant (unknown origin) pre-incubated for 30 mins before biotinylated poly(glutamate-alanine-tyrosine) peptide addition and measured after 5 mins by HTRF assay
[6] = Lipophilicity, log D of the compound by HPLC method; assay type: physicochemical
[7] = Equilibrium solubility in phosphate buffer in absence of 10% Labrasol at pH 7.4; assay type: physicochemical
[8] = target: T1, Hepatocyte growth factor receptor; test: Inhibition of phosphorylated MET in human MKN45 cells assessed as reduction in pMET Y1230/1234/1235 level incubated for 1 hr by ELISA; assay type: cell-based
How it was run: (§1)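 MKN-45 is a MET-amplified human gastric tumour cell line.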

MKN-45 = test: Antiproliferative activity against human MKN45 cells assessed as reduction in [14C]-thymidine incorporation incubated for 96 hrs by beta counting method; assay type: functional, cell-based; conditions: for IC50: MKN-45, 96 h; how it was run: as §1
[9] = Genotoxicity in Salmonella typhimurium by Ames test; assay type: toxicity; conditions: salmonella enterica subsp. enterica serovar typhimurium
Tubulin = test: Binding affinity to tubulin (unknown origin); assay type: protein-complex assay, Homo sapiens
Cytochrome P450 3A4 [10] = target: T2, Cytochrome P450 3A4 (Homo sapiens, UniProt P08684); test: Mechanism based time dependent inhibition of human recombinant CYP3A4 co-expressed with human P450 reductase and human b5 reductase assessed as reduction in 7-Hydroxyquinoline production using 7-benzyloxyquinoline as substrate and NADPH measured every 3 mins for 15 mins by fluorimetry; assay type: ADME; conditions: recombinant enzyme, 0.25 h
[11] = Drug metabolism in human hepatic microsomes at 5 uM incubated for 20 mins in presence of NADPH by liquid chromatography-tandem mass spectrometry; assay type: ADME, Microsome; conditions: liver microsomes, read-out: Drug metabolism
[12] = target: T1, Hepatocyte growth factor receptor; test: Binding affinity to MET (unknown origin) by isothermal titration calorimetry
[13] = Oral bioavailability in mouse; assay type: ADME, organism-based; conditions: in vivo
[14] = Apparent permeability from apical to basolateral side in human Caco2/TC7 cells at 20 uM by liquid chromatography-tandem mass spectrometry; conditions: Caco-2
Cytochrome P450 3A4 [15] = target: T2, Cytochrome P450 3A4; test: Inhibition of human recombinant CYP3A4 co-expressed with human P450 reductase and human b5 reductase assessed as reduction in 7-Hydroxyquinoline production using 7-benzyloxyquinoline as substrate and NADPH incubated for 15 mins by fluorimetry; assay type: ADME
[16] = target: Cyclin-dependent kinase 9 (Homo sapiens, UniProt P50750); test: Inhibition of CDK9 (unknown origin)
Cyclin-dependent kinase 9, sequence (P50750 whole entry): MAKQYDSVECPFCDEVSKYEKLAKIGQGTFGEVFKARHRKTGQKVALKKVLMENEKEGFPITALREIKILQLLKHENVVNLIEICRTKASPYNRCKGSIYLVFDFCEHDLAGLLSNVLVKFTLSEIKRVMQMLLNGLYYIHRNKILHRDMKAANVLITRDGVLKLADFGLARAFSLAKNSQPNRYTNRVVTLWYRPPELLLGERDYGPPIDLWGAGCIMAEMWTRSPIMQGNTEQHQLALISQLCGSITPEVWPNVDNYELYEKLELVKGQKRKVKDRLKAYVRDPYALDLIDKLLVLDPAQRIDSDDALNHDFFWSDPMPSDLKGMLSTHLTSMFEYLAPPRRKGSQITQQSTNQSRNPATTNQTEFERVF

Hepatocyte growth factor receptor (Homo sapiens, UniProt P08581, L1195V), sequence (P08581 25-1390 L1195V limits assumed): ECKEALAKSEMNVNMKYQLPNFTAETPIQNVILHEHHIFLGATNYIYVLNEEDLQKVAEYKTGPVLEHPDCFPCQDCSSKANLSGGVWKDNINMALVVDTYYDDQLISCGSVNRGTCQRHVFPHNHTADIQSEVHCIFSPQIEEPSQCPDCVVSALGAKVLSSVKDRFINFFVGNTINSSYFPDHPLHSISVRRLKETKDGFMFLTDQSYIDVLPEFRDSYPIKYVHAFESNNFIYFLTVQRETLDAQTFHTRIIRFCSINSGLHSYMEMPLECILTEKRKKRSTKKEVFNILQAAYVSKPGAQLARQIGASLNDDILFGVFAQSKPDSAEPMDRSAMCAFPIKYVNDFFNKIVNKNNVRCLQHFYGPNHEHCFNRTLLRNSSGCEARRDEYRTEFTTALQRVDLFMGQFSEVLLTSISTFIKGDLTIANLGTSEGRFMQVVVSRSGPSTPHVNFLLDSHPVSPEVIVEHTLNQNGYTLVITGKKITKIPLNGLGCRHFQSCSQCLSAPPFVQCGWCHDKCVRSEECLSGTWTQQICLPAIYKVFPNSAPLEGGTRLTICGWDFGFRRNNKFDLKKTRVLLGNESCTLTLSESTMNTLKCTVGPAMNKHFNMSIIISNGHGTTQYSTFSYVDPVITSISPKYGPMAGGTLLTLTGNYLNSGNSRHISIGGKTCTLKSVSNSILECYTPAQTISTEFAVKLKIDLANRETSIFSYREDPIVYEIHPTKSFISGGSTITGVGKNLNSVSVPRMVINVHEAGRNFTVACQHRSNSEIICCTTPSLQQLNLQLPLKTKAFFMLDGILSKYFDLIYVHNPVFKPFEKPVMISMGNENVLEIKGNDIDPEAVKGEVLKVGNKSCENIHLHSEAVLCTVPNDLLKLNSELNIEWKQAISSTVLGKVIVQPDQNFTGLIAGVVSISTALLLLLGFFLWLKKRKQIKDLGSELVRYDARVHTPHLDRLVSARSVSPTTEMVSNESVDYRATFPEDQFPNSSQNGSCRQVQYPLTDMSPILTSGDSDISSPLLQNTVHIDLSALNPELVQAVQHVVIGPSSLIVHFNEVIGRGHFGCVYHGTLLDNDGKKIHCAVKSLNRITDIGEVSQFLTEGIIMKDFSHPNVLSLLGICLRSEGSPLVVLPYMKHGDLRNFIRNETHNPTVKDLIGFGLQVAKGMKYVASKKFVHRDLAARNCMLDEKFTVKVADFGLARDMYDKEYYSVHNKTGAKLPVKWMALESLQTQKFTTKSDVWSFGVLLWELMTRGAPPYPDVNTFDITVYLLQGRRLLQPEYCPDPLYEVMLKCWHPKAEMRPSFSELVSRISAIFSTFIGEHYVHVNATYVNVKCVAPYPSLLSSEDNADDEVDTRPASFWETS
T1 sequence (P08581 whole entry): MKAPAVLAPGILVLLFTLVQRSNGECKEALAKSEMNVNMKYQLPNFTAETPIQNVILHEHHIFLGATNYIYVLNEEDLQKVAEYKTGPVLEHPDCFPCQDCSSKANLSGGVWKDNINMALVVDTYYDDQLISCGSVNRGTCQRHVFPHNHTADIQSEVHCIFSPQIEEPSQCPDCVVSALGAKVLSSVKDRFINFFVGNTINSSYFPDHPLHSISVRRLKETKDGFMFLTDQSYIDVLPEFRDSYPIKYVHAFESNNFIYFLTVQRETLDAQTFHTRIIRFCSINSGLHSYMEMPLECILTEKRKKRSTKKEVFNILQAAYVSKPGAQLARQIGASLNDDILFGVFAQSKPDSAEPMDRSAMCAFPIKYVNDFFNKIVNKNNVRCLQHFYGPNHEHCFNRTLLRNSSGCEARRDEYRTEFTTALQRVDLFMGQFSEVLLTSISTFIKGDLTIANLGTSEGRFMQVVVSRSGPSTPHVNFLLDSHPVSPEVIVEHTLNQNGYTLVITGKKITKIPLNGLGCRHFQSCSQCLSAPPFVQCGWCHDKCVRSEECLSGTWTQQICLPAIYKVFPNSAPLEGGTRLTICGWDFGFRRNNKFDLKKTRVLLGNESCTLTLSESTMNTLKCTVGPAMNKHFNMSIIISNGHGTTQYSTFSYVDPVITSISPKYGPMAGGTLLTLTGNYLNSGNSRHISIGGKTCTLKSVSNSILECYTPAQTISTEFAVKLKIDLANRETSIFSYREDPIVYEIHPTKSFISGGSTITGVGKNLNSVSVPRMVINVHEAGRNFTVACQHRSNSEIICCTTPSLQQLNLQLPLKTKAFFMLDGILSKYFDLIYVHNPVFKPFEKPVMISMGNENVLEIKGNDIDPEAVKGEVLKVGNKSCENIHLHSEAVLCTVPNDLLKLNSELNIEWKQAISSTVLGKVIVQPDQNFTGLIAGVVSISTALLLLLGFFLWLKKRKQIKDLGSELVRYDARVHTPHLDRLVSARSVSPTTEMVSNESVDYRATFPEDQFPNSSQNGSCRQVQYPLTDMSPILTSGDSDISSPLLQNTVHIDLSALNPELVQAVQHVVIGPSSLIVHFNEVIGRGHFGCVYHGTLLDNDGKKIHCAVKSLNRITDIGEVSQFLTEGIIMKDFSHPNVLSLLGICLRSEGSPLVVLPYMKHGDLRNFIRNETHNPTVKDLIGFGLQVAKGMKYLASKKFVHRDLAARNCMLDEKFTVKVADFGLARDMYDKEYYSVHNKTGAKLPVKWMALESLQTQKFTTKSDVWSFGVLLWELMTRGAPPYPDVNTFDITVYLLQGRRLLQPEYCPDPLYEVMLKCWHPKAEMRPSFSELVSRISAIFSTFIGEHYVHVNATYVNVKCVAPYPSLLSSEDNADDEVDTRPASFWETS
Hepatocyte growth factor receptor (Homo sapiens, UniProt P08581, M1250T), sequence (P08581 25-1390 M1250T limits assumed): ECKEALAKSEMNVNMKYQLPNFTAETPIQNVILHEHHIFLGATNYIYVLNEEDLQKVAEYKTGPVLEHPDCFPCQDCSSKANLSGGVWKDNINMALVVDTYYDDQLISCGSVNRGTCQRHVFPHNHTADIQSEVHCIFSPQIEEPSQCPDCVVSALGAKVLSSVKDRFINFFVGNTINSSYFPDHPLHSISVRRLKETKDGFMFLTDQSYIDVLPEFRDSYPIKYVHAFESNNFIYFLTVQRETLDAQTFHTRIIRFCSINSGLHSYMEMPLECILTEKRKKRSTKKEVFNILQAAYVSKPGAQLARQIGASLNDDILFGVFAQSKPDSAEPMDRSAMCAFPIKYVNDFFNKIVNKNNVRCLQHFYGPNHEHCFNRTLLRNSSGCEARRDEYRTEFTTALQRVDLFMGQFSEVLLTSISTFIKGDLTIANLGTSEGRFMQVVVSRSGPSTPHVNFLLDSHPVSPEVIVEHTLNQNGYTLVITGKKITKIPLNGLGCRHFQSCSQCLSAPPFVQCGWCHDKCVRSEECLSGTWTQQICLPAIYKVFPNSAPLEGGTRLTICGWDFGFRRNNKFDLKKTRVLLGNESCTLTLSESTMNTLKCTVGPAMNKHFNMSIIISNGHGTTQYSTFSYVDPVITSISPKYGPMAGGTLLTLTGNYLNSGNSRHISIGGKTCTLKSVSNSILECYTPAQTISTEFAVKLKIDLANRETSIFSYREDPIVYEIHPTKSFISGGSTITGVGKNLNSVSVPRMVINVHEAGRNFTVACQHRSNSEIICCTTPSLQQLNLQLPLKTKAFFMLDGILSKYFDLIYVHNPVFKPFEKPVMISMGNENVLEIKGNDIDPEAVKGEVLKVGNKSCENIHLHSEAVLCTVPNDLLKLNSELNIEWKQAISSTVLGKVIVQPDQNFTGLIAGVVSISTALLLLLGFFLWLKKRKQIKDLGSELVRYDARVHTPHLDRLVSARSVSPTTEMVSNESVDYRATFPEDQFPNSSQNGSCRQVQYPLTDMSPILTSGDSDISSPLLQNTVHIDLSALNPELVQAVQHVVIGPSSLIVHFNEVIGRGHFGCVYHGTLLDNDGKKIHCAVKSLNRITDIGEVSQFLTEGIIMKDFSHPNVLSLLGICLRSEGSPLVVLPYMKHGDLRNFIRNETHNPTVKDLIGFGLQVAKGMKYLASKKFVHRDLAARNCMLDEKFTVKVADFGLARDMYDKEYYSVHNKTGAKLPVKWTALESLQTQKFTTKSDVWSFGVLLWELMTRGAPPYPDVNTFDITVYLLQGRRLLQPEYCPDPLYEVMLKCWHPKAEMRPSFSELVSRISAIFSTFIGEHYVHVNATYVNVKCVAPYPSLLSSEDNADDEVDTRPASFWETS
T2 sequence (P08684 whole entry): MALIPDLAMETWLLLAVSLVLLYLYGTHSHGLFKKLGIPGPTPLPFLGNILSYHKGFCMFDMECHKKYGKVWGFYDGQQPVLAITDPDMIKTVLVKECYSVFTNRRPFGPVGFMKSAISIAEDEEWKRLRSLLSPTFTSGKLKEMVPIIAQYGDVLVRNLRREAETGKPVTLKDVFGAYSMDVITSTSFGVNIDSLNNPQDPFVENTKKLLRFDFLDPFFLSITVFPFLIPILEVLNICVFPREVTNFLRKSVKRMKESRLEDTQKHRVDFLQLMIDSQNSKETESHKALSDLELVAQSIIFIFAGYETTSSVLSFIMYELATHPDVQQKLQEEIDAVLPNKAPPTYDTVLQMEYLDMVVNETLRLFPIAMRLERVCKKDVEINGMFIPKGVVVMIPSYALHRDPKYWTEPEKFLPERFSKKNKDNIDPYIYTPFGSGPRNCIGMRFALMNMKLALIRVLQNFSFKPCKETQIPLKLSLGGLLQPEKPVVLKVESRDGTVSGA

| Compound | IC50 [1] [nM] | IC50 [2] [nM] | solubility thermodynamic [3] [µM] | IC50 [4] [nM] | IC50 [5] [nM] | logD [6] | solubility thermodynamic [7] [µM] | IC50 [8] [nM] | IC50 (MKN-45) [nM] | IC50 (Tubulin) [nM] | INH (Cytochrome P450 3A4 [10]) [%/min] | metabolised at 20 min, 5 µM [11] [%] | Kd [12] [nM] | bioavailability [13] [%] | Papp A→B at 20 µM [14] [×10⁻⁶ cm/s] | IC50 (Cytochrome P450 3A4 [15]) [nM] | IC50 [16] [nM] | inhibition [8] | Activity [9] | inhibition (MKN-45) |
| --- | --- | --- | --- | --- | --- | --- | --- | --- | --- | --- | --- | --- | --- | --- | --- | --- | --- | --- | --- | --- |
| Fc1ccc(-c2ccc3nnc(Sc4ccc5nc(NCCN6CCOCC6)sc5c4)n3n2)cc1 | > 10000 | 455 | 543 | 20 | 835 | 4.1 | < 1 | 13 | 45 |  |  |  |  |  |  |  |  |  |  |  |
| O=C(Nc1nc2ccc(Sc3nnc4ccc(-c5ccc(F)cc5)nn34)cc2s1)OCCN1CCOCC1 | > 10000 |  | 245 | 45 | 6520 | 4.1 | 8 (≈ 4.41 µg/mL) | 25 | 95 |  |  |  |  |  |  |  |  |  |  |  |
| COC(=O)Nc1nc2ccc(Sc3nnc4ccc(-c5ccc(F)cc5)nn34)cc2s1 | > 10000 |  | 15 | 16 | > 10000 | > 4.6 | < 1 | 22 | 91 | > 25000 |  |  |  |  |  |  |  |  | Non-Toxic |  |
| CCCCOc1ccc2nnc(Sc3ccc4nc(NC(=O)NCCN5CCOCC5)sc4c3)n2n1 | 140 |  |  | 5 |  |  | < 2 |  |  |  | -11.3 | 23 |  |  | 0.7 | 8700 |  |  |  |  |
| CCOc1ccc2nnc(Sc3ccc4nc(NC(=O)NCCN5CCOCC5)sc4c3)n2n1 | 643 |  | 460 | 3 |  |  | 5 (≈ 2.5 µg/mL) |  |  |  | -13.1 | 51 |  |  |  | 4000 |  |  |  |  |
| O=C(NCCN1CCOCC1)Nc1nc2ccc(Sc3nnc4ccc(Oc5ccccc5)nn34)cc2s1 | 174 |  |  | 2 |  |  | < 2 |  |  |  | -12.8 | 32 |  |  | 0.8 | 7900 |  |  |  |  |
| O=C(NCCN1CCOCC1)Nc1nc2ccc(Sc3nnc4ccc(Oc5cccc(F)c5)nn34)cc2s1 | 56 |  |  | 3 |  |  | < 2 |  |  |  | -12.2 | 16 |  |  | 0.8 | 2000 |  |  |  |  |
| COC(=O)Nc1nc2cc(Sc3nnc4ccc(-c5ccc(F)cc5)nn34)ccc2[nH]1 |  |  |  | 10 |  | 3.8 |  |  |  | 2000 |  |  |  |  |  |  | > 10000 | Active | Toxic | Active |
| O=C(Nc1nc2ccc(Sc3nnc4ccc(-c5ccc(F)cc5)nn34)cc2s1)C1CC1 | 883 | 13 | 64 | 3 | 61 | 4.7 | < 1 | 4 | 7 |  |  |  |  |  |  |  |  |  |  |  |
| O=C(NCCN1CCOCC1)Nc1nc2ccc(Sc3nnc4ccc(OC5CCCCCC5)nn34)cc2s1 | 407 |  |  | 15 |  |  | < 2 |  |  |  | -11.6 | 36 |  |  | 2 | 14000 |  |  |  |  |
| O=C(NCCN1CCOCC1)Nc1nc2ccc(Sc3nnc4ccc(NC5CCOCC5)nn34)cc2s1 | 217 |  |  | 1 |  |  | 89 (≈ 49.5 µg/mL) |  |  |  | -14.2 | 39 |  |  | 0.2 | > 40000 |  |  |  |  |
| Nc1nc2ccc(Sc3nnc4ccc(-c5ccc(F)cc5)nn34)cc2s1 | > 10000 | 245 | 44 | 10 | 9000 | > 4.6 |  | 43 | 81 |  |  |  |  |  |  |  |  |  |  |  |
| O=C(CC1CC1)Nc1nc2ccc(Sc3nnc4ccc(-c5ccc(F)cc5)nn34)cc2s1 | > 10000 | 128 |  | 4 | > 10000 | > 4.6 | < 2 | 13 | 22 |  |  |  |  |  |  |  |  |  |  |  |
| O=C(NCCN1CCOCC1)Nc1nc2ccc(Sc3nnc4ccc(NC5CC5)nn34)cc2s1 | 274 |  |  | 1 |  |  | < 2 |  |  |  | -3.8 | 26 |  |  |  | 200 |  |  |  |  |
| CCNc1nc2ccc(Sc3nnc4ccc(-c5ccc(F)cc5)nn34)cc2s1 | > 10000 | 417 |  | 15 | > 10000 | > 4.6 | < 2.5 | 15 | 42 |  |  |  |  |  |  |  |  |  |  |  |
| O=C(NCCN1CCOCC1)Nc1nc2ccc(Sc3nnc4ccc(NC5CCCCC5)nn34)cc2s1 | 139 |  |  | 1 |  |  | < 2 |  |  |  | -9.1 | 38 |  |  |  | 2900 |  |  |  |  |

Continued by falling IC50 [4], values first:

| IC50 [1] [nM] | IC50 [2] [nM] | solubility thermodynamic [3] [µM] | IC50 [4] [nM] | IC50 [5] [nM] | logD [6] | solubility thermodynamic [7] [µM] | IC50 [8] [nM] | IC50 (MKN-45) [nM] | IC50 (Tubulin) [nM] | INH (Cytochrome P450 3A4 [10]) [%/min] | metabolised at 20 min, 5 µM [11] [%] | Kd [12] [nM] | bioavailability [13] [%] | Papp A→B at 20 µM [14] [×10⁻⁶ cm/s] | IC50 (Cytochrome P450 3A4 [15]) [nM] | IC50 [16] [nM] | inhibition [8] | Compound | Activity [9] | inhibition (MKN-45) |
| --- | --- | --- | --- | --- | --- | --- | --- | --- | --- | --- | --- | --- | --- | --- | --- | --- | --- | --- | --- | --- |
| 4800 |  | 1070 | 29 |  |  | 70 (≈ 32 µg/mL) |  |  |  | -2.3 | 11 | 12 |  |  | 34000 |  |  | O=C(NCCN1CCOCC1)Nc1nc2ccc(Sc3nnc4cccnn34)cc2s1 |  |  |
|  |  |  | 23 |  |  |  |  |  | 2700 |  |  |  |  |  |  | 1200 |  | COC(=O)Nc1nc2cc(OS(=O)(=O)c3c(Cl)cccc3Cl)ccc2[nH]1 |  |  |
| 140 |  | 1170 | 10 |  |  | 32 (≈ 17.6 µg/mL) |  |  |  | -8.2 | 24 | 8.7 |  | 0.4 | 1800 |  |  | O=C(NCCN1CCOCC1)Nc1nc2ccc(Sc3nnc4ccc(-c5cccc(F)c5)nn34)cc2s1 |  |  |
| 216 |  |  | 6 |  |  | < 2 |  |  |  | -5.5 | 29 |  | 12 | 2.6 | 31000 |  |  | O=C(NCCN1CCOCC1)Nc1nc2ccc(Sc3nnc4ccc(OC5CCCC5)nn34)cc2s1 |  |  |
| 1170 | 93 | 96 | 6 | 318 | 4.3 |  | 2 | 12 |  |  |  |  |  |  |  |  |  | O=C(CCCN1CCOCC1)Nc1nc2ccc(Sc3nnc4ccc(-c5ccc(F)cc5)nn34)cc2s1 |  |  |
|  |  |  | 5 |  |  |  |  |  |  |  |  |  |  |  |  | 6 |  | COCCNC(=O)Nc1nc2cc(OS(=O)(=O)c3c(F)cccc3F)ccc2[nH]1 |  |  |
| 864 | 71 | 1000 | 3 | 148 | 4.15 | < 1 | 10 | 33 |  |  |  |  |  |  |  |  |  | CCN(CC)CCNC(=O)Nc1nc2ccc(Sc3nnc4ccc(-c5ccc(F)cc5)nn34)cc2s1 |  |  |
| 252 |  | 500 | 2 |  |  | < 2 |  |  |  | -4.6 | 23 | 0.6 | 17 | 9.8 | 2700 |  |  | O=C(NCCN1CCOCC1)Nc1nc2ccc(Sc3nnc4ccc(OC5CCCCC5)nn34)cc2s1 |  |  |
| 23 |  |  | 2 |  | 3.9 | < 2 | 29 | 2.7 |  |  |  |  |  |  |  |  |  | CCN1CCC(CCNC(=O)Nc2nc3ccc(Sc4nnc5ccc(-c6cccs6)nn45)cc3s2)CC1 |  |  |
